High-throughput results: PubChem BioAssay, several laboratories
Most compounds without a hit are left out; they make up all but 3.9% or so of the library.
STAT1 act = increases IFN-gamma driven STAT1 reporter signal | hit rate 2.6% among 200,000 | activation (% of control), % at 5.5 µM | NIH 3T3 STAT1-luciferase reporter, luminescence; 100% = IFN-gamma alone, no compound | AID 932;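 active = activation above the screen-wide mean activation plus 3 SD, cut at about 130% in these data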
APP 5'UTR act = APP 5'UTR luciferase reporter activation; SH-SY5Y APP 5'UTR luciferase reporter, luminescence; zero percent = DMSO vehicle wells; activation, % at 2 µM; hit rate 1% among 190,000; AID 1276;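 active = activation above a set limit, based on mean plus 3 SD of controls, cut at about 140% in these data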
Rad51 HR inh = Rad51 (human) homologous recombination inhibition; hRad51 DNA strand exchange, fluorescence dequenching; inhibition, % at 10 µM; hit rate 0.085% among 200,000; AID 1385;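 active = inhibition above 40% at the single screening dose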
Target sequence (Q06609 whole entry, looked up): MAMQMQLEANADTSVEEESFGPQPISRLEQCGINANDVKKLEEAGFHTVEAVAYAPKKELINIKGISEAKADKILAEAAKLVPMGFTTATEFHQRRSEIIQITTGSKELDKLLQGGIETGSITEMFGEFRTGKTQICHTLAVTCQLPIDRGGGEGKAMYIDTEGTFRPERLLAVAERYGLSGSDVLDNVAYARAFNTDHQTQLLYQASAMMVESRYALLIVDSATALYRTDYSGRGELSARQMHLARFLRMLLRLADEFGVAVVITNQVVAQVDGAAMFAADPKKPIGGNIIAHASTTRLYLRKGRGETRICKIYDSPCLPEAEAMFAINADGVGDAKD
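Test system: preformed human Rad51 ssDNA filaments. Compound dosing: single dose, 10 µM final compound. Incubation: filaments 15 min 37 °C, then compound 30 min. Technique: FRET fluorescence dequenching, excitation 485 nm, emission 520 nm. Read-out basis: percent inhibition from fluorescence, normalised to plate control and blank means. Benchmarks: plate controls and plate blanks.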
FLuc act counter = affects firefly luciferase, flagging false hits in luciferase stimulation screens | ATPlite luciferase biochemical, luminescence, 10 min; 0 = ATP-free wells, 1 = DMSO control | activation factor at 10 µM | 200,000 tested, under 10 active;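 active = luciferase activation factor, scaled between plate controls, of at least 2 with compound at 10 µM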
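Assay system: Luciferase/luciferin reagent mix; Medium: PBS as buffer for the ATP substrate; Dosing: test compounds dosed from 2 mM stocks in 100% DMSO; Times: 10 min, room temperature; Signal: luminescence from luciferase reaction; Read-out: luciferase activation; Controls: No-ATP low control, compound-free enzyme-plus-ATP high control.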
NF-kB neuron act = NF-kB expression increase, human neuronal cells; fold change at 12.5 µM; AID 1239; hit rate 1.6% among 190,000; NF-kB reporter expression; stronger effect = higher value; in the data active = fold change above about 3.3
FLuc inhib CS = counter-screen for luciferase assay inhibitors: firefly luciferase inhibition | ATPLite firefly luciferase biochemical luminescence, 10 min | AID 1006 | hit rate 1.5% among 200,000 | inhibition, % at 10 µM | P08659;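 active = inhibition above about 50% when tested at 10 µM, limit read from the data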
STAT1 act conf = STAT1 activation, confirmation assay | shares compounds with STAT1 act | NIH 3T3 STAT1-luciferase reporter, IFN-gamma potentiation, luminescence; 100% = IFN-gamma EC80 alone, no compound | activation (% of control), % at 5.7 µM | hit rate 97% among 1,200;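 active = activation above a set limit carried over from the earlier primary STAT1 screen, cut at about 140% in these data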
NFkB act STAT1ct = counter-screen for STAT1 activators: NF-kappaB activation; HEK293T NF-kB luciferase reporter, TNF-alpha stimulated, luminescence; 100% = TNF-alpha with vehicle only; shares compounds with STAT1 act; activation (% of control), % at 5.7 µM; AID 1306; hit rate 43% among 1,200;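 active = activation above the mean of solvent-only control wells plus 3 SD, set per campaign, cut at about 130% in these data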;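 note: TNF-alpha given at a submaximal dose yielding about 80% of full reporter signal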
STAT3 act 2 = activates human STAT3, counter-screen to STAT1 activators; shares compounds with STAT1 act; U3A cells STAT3-luciferase reporter, IL-6, luminescence; cells lack STAT1; 100 = IL-6 alone, no compound effect; activation (% of control), % at 5.7 µM; hit rate 46% among 1,200; AID 1316;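 active = activation above the solvent-only control well mean plus 3 SD, set per plate batch, cut at about 110% in these data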;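 note: higher means more STAT3 reporter activation so hits are non-selective activators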
Hits are given with their value; i = inactive; nt = no result shown.

SMILES	STAT1 act	APP 5'UTR act	Rad51 HR inh	FLuc act counter	NF-kB neuron act	FLuc inhib CS	STAT1 act conf	NFkB act STAT1ct	STAT3 act 2
COc1cccc(COCC(O)Cn2cnc3cc(C)c(C)cc32)c1 (stereo not drawn)	i	i	i	i	i	i	nt	nt	nt
Cc1ccc(Cl)cc1NC(=O)Nc1cccs1	i	i	i	i	i	i	nt	nt	nt
O=C1OC(c2ccccc2)=C/C1=C/N1CCCCC1	170.5	i	i	i	i	i	160.1	i	116.6
O=C(c1ccccc1)c1cnc(Nc2ccccc2Cl)s1	162.1	173.7	i	i	7.31	62.0	213.8	134.6	113.1
Cc1ccccc1C(=O)NNC(=O)CSc1nc2ccccc2c(=O)[nH]1	nt	nt	i	nt	nt	nt	nt	nt	nt
Cc1cc(/C=N/NC(=O)c2nn(C)cc2Cl)c(C)n1-c1cccc(Br)c1	158.8	i	nt	i	i	i	i	i	i
CCCCn1c(NC(=S)Nc2ccccc2)nc2ccccc21	i	i	i	i	i	i	nt	nt	nt
Cc1cc(C(=O)Nc2ccc3c(c2)OCO3)cs1	156.8	177.5	i	i	4.49	65.1	168.0	i	118.8
Cc1ccc(/C=N/c2sc3c(c2C#N)CCC3)o1	167	i	i	i	i	74	188	135	i
Cc1ccn2c(c1)nc(=S)n2C(=O)c1ccco1	217	161	nt	i	8.5	94	193	152	122
Cc1sc(NC(=O)c2ccco2)nc1-c1ccccc1	202	170	i	i	6.9	i	237	135	112
CCOc1cc(N2CCCC2)ccc1[N+](=O)[O-]	i	i	i	i	i	i	nt	nt	nt
CCOc1ccc(/C=N/Nc2ccccn2)cc1OC	155	i	i	i	i	58	154	i	i
Cc1cc(C)cc(N(CC(=O)NCCSCc2ccccc2)S(C)(=O)=O)c1	i	i	i	i	i	i	nt	nt	nt
CCC(CC)NC(=O)COc1ccc(OC)cc1C=O	i	i	i	i	i	i	nt	nt	nt
COc1ccc(-c2nnc(SCC(=O)NCc3ccco3)o2)cc1	i	i	i	i	i	i	nt	nt	nt
Cc1ccc(NC(=S)c2nc3ccccc3[nH]2)c(C)c1	169	i	i	i	i	85	191	i	113
CCN(CC)C(=N)N1c2ccccc2CCC1C (stereo not drawn)	i	i	i	i	i	i	nt	nt	nt
COc1ccc(C2CC(=O)c3sc(NC(C)=O)nc3C2)cc1 (stereo not drawn)	i	i	nt	i	i	i	nt	nt	nt
N#C/C(=N/Nc1ccc([N+](=O)[O-])cc1)C(=N)N1CCCCC1	173.7	174.0	i	i	8.1	i	249.3	142.7	121.8
O=C(CSc1ccc(-c2cccs2)nn1)NCCc1ccccc1	i	i	i	i	i	i	nt	nt	nt
Nc1nc(-c2ccc(F)cc2)cs1	i	i	i	i	i	i	nt	nt	nt
CN(C)S(=O)(=O)Oc1cccc(C(=O)Nc2ccc([N+](=O)[O-])cc2)c1	i	i	i	i	i	i	nt	nt	nt
c1ccc(CSc2nnc3ccc(-c4ccco4)nn23)nc1	i	i	i	i	i	i	nt	nt	nt
c1ccc(N2CCN(c3cnc4ccccc4n3)CC2)cc1	175	i	i	i	6.5	i	219	i	i
SMILES	STAT1 act	APP 5'UTR act	Rad51 HR inh	FLuc act counter	NF-kB neuron act	FLuc inhib CS	STAT1 act conf	NFkB act STAT1ct	STAT3 act 2
Cc1[nH]n(C(N)=S)c(=O)c1N=Nc1ccc2ccccc2c1	172.3	i	i	i	5.86	62.6	208.3	i	146.3
COc1ccccc1-c1c(C)nn2c(-c3ccccc3)cc(C)nc12	nt	nt	i	nt	nt	nt	nt	nt	nt
COc1cccc(CN2CCN(c3nc4nonc4nc3N3CCCCC3)CC2=O)c1	i	i	nt	i	nt	i	nt	nt	nt
CCC(C)NC(=O)c1cc(-c2ccc(OC)cc2)on1 (stereo not drawn)	157	i	i	i	3.4	i	179	i	i
CCn1c(C)cc(/C=C2/NC(=O)N(c3ccccc3)C2=O)c1C	168.1	i	i	i	i	i	187.0	138.6	i
CC(=O)Nc1ccc2c(c1)nc1n2CCSC1	i	i	i	i	i	i	nt	nt	nt
Cc1nn(C(=O)c2ccco2)c(C)c1Br	i	i	i	i	i	i	nt	nt	nt
O=C(Nc1ncc(Cc2ccccc2)s1)C1COc2ccccc2O1 (stereo not drawn)	184	164	i	i	i	i	192	i	114
Cc1ccc(-c2ccc(CCC(=O)O)n2C(C)C)cc1	150.7	i	i	i	i	i	i	i	i
O=C(CCCC(=O)OCC(Cl)=C(Cl)Cl)Nc1ccccc1	i	i	i	i	i	i	nt	nt	nt
Cc1ccccc1/C=N/NC(=O)c1sccc1C	163.0	i	nt	i	4.99	i	205.1	133.5	i
CNC(=O)c1c(Br)cnn1-c1ccc(C)cc1	152	i	nt	i	i	i	180	i	116
C/C(=C\c1ccccc1)C(=O)Nc1nccs1	154	i	i	i	i	i	163	i	i
Cc1noc(C)c1C(=O)N1CCC(C(=O)c2ccccc2)CC1	nt	nt	i	nt	nt	nt	nt	nt	nt
O=C(N=Nc1c(O)[nH]c2ccccc12)c1ccco1	155	142	i	i	i	75	179	i	126
O=C(NCC1CCCO1)c1ccc(OC2CCN(C(=O)C3CC3)CC2)cc1 (stereo not drawn)	i	i	i	i	i	i	nt	nt	nt
O=C(Nc1ccc(SC(F)F)cc1)c1ccccc1F	161	i	i	i	i	i	182	142	i
COc1ccc(/C=C(\CC(=O)O)c2nc3ccccc3o2)cc1	151	i	i	i	i	i	160	136	116
O=C(COC(=O)Cc1ccccc1F)Nc1ccc(SC(F)F)cc1	i	i	i	i	i	i	nt	nt	nt
NC(=O)c1sc2nc3c(cc2c1N)CCC3	i	i	i	i	i	i	nt	nt	nt
CC(=O)c1csc(Nc2ccccc2Cl)n1	nt	nt	i	nt	nt	nt	nt	nt	nt
CCCCc1ccc(-c2ccc(C)cc2O)nc1	156	203	i	i	7.2	75	198	i	i
O=C(NCc1nc2ccccc2[nH]1)C1=C[C@H](C2CC2)C[C@H](OCc2ccc(CO)cc2)O1	nt	nt	i	nt	nt	nt	nt	nt	nt
Cc1ccc(S(=O)(=O)N2CC3CCCC2C3)cc1 (stereo not drawn)	nt	nt	i	nt	nt	nt	nt	nt	nt
CC[N+]1(C)CC2CCC(C)(C1)C2(C)C (stereo not drawn)	i	i	i	i	i	i	nt	nt	nt
